Active and inactive are the calls of the source. No cut-off for these calls is given here.
Columns and labels:
[1] = Antiproliferative activity against human SKBR3 cells after 72 hrs by MTS/PMS assay; assay type: functional, cell-based; settings: SK-BR-3, 72 h
Outline: (§1)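 Cells kept in 1:1 Advanced DMEM/F12 with non-essential amino acids, 2 mM L-glutamine, penicillin/streptomycin and 10% FBS at 37 °C, 5% CO2. Seeded 2000 cells/well, attached overnight, then given compound at varying concentrations in DMSO (1% final) for 72 h. Viable cells read by MTS/PMS. Normalised to 1% DMSO wells as 100% proliferation. IC50 from separate experiments run in triplicate.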

MCF7 = assay: Antiproliferative activity against human MCF7 cells after 72 hrs by MTS/PMS assay; assay type: functional, cell-based; settings: MCF7, 72 h; outline: as §1
[2] = biological target: T1, Heat shock protein HSP90 (Homo sapiens) (UniProt P07900+P08238); assay: Inhibition of HSP90 in human MCF7 cells assessed as induction of Her2 protein degradation at 0.5 to 5 times antiproliferative IC50 level after 24 hrs by Western blotting method; assay type: cell-based
Outline: (§2)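 MCF-7 cells, grown as for proliferation, treated 24 h with compound in DMSO (1% final). Geldanamycin 0.5 μM and DMSO served as controls. Lysis in cold RIPA with 1 mM PMSF, 2 mM orthovanadate and protease inhibitors, 1 h on ice, then cleared at 14000g, 10 min, 4 °C. BCA protein assay; 20 μg protein run reducing, blotted to nitrocellulose, probed with client antibodies, HRP chemiluminescence. High and low doses were 5-fold and 0.5-fold the antiproliferative value.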

[3] = biological target: T1, Heat shock protein HSP90 (Homo sapiens); assay: Inhibition of HSP90 in human MCF7 cells assessed as induction of Raf protein degradation at 0.5 to 5 times antiproliferative IC50 level after 24 hrs by Western blotting method; assay type: cell-based; outline: as §2
[4] = biological target: T1, Heat shock protein HSP90 (Homo sapiens); assay: Inhibition of HSP90 in human MCF7 cells assessed as induction of Akt protein degradation at 0.5 to 5 times antiproliferative IC50 level after 24 hrs by Western blotting method; assay type: cell-based; outline: as §2

| Compound | IC50 [1] [nM] | IC50 (MCF7) [nM] | inhibition [2] | inhibition [3] | inhibition [4] |
| --- | --- | --- | --- | --- | --- |
| COc1cccc(-c2cc(C(=O)Nc3ccc(-c4ccc(OC5CCN(C)CC5)nc4)cc3)ccc2OC)c1 | 1670 | 1560 |  |  |  |
| COc1cccc(-c2cc(C(=O)Nc3ccc(-c4ccc(OC5CCN(C)CC5)cc4)cc3C)ccc2OC)c1 | 2470 | 1430 |  |  |  |
| COc1cccc(-c2cc(C(=O)Nc3ccc(-c4ccc(OC5CCN(C)CC5)c([N+](=O)[O-])c4)cc3)ccc2OC)c1 | 2070 | 1230 |  |  |  |
| Cc1ccc(C(=O)Nc2ccc(-c3ccc(OC4CCN(C)CC4)cc3)cc2)cc1Br | 2800 | 3350 |  |  |  |
| CN1CCC(Oc2ccc(-c3ccc(NC(=O)c4cccc5ccccc45)cc3)cc2)CC1 | 350 | 490 | Active | Active | Active |
| COc1cccc(-c2cc(C(=O)Nc3ccc(-c4ccc(OC5CCN(C)CC5)cc4)c(N)c3)ccc2OC)c1 | 3900 | 2070 |  |  |  |
| COc1ccc(C(=O)Nc2ccc(-c3ccc(OC4CCN(C)CC4)cc3)cc2)cc1-c1ccc(Cl)cc1 | 1060 | 820 |  |  |  |
| COc1ccc(C(=O)Nc2ccc(-c3ccc(OC4CCN(C)CC4)cc3)cc2)cc1-c1cccc(N)c1 | 1520 | 1670 |  |  |  |
| CC(=O)Oc1ccc(C(=O)Nc2ccc(-c3ccc(OC4CCN(C)CC4)cc3)cc2)cc1CC=C(C)C | 1820 | 1370 |  |  |  |
| Cc1ccc(C(=O)Nc2ccc(-c3ccc(OC4CCN(C)CC4)cc3)cc2)cc1 | 980 | 1270 |  |  |  |
| CN1CCC(Oc2ccc(-c3ccc(NC(=O)c4cc(Cl)cc(Cl)c4)cc3)cc2)CC1 | 810 | 1680 |  |  |  |
| CN1CCC(Oc2ccc(-c3ccc(NC(=O)c4ccccc4-c4ccccc4)cc3)cc2)CC1 | 6260 | 6670 |  |  |  |
| CN1CCC(Oc2ccc(-c3ccc(NC(=O)c4cccc(-c5ccccc5)c4)cc3)cc2)CC1 | 730 | 1150 | Active | Active | Active |
| CC(C)=CCc1cc(NC(=O)Nc2cc3ccc(OC4CCN(C)CC4)c(C)c3oc2=O)ccc1O | 390 | 370 |  |  |  |
| CN1CCC(Oc2ccc(-c3ccc(NC(=O)c4ccc5ncccc5c4)cc3)cc2)CC1 | 1310 | 2070 |  |  |  |
| COc1cccc(-c2cc(C(=O)Nc3ccc(-c4ccc(OC5CCN(C)CC5)cc4)c(C)c3)ccc2OC)c1 | 970 | 1570 |  |  |  |
| Cc1ccc(C(=O)Nc2ccc(-c3ccc(OC4CCN(C)CC4)cc3)cc2)cc1Cl | 1960 | 2280 |  |  |  |
| CN1CCC(Oc2ccc(-c3ccc(NC(=O)c4ccc(-c5ccccc5)cc4)cc3)cc2)CC1 | 4590 | 4440 |  |  |  |
| COc1cccc(-c2cc(C(=O)Nc3ccc(-c4ccc(OC5CCN(C)CC5)cc4)c(OC)c3)ccc2OC)c1 | 900 | 1500 |  |  |  |
| CN1CCC(Oc2ccc(-c3ccc(NC(=O)c4ccc(Br)cc4)cc3)cc2)CC1 | 520 | 520 | inactive | inactive | inactive |
| COc1cccc(-c2cc(C(=O)Nc3ccc(-c4ccc(OC5CCN(C)CC5)cc4)nc3)ccc2OC)c1 | 1210 | 1020 |  |  |  |

| Compound | IC50 [1] [nM] | IC50 (MCF7) [nM] | inhibition [2] | inhibition [3] | inhibition [4] |
| --- | --- | --- | --- | --- | --- |
| COc1cccc(-c2cc(C(=O)Nc3ccc(-c4ccc(OC5CCN(C)CC5)c(NC(C)=O)c4)cc3)ccc2OC)c1 | 2660 | 1840 |  |  |  |
| Cc1ccc(C(=O)Nc2ccc(-c3ccc(OC4CCN(C)CC4)cc3)cc2)cc1I | 930 | 1170 |  |  |  |
| COc1cccc(-c2cc(C(=O)Nc3ccc(-c4ccc(OC5CCN(C)CC5)cc4)c([N+](=O)[O-])c3)ccc2OC)c1 | 2480 | 3320 |  |  |  |
| COc1ccc(C(=O)Nc2ccc(-c3ccc(OC4CCN(C)CC4)cc3)cc2)cc1-c1ccc(O)cc1 | 130 | 500 |  |  |  |
| COc1ccc(C(=O)Nc2ccc(-c3ccc(OC4CCN(C)CC4)cc3)cc2)cc1-c1cccc([N+](=O)[O-])c1 | 400 | 1090 |  |  |  |
| COc1ccc(C(=O)Nc2ccc(-c3ccc(OC4CCN(C)CC4)cc3)cc2)cc1-c1cccc(OC(C)=O)c1 | 270 | 620 |  |  |  |
| CN1CCC(Oc2ccc(-c3ccc(NC(=O)c4ccccc4)cc3)cc2)CC1 | 4130 | 3950 |  |  |  |
| COc1cccc(-c2cc(C(=O)Nc3ccc(-c4ccc(OC5CCN(C)CC5)cc4Cl)cc3)ccc2OC)c1 | 1280 | 1480 |  |  |  |
| COc1cccc(-c2cc(C(=O)Nc3cccc(-c4ccc(OC5CCN(C)CC5)cc4)c3)ccc2OC)c1 | 3650 | 1250 |  |  |  |
| CN1CCC(Oc2ccc(-c3ccc(NC(=O)c4cnc5ccccc5c4)cc3)cc2)CC1 | 2420 | 2760 |  |  |  |
| COc1cccc(-c2cc(C(=O)Nc3ccc(-c4ccc(OC5CCN(C)CC5)cn4)cc3)ccc2OC)c1 | 1910 | 1300 |  |  |  |
| COc1ccc(C(=O)Nc2ccc(-c3ccc(OC4CCN(C)CC4)cc3)cc2)cc1-c1cccc(O)c1 | 1560 | 1080 |  |  |  |
| Cc1cc(C(=O)Nc2ccc(-c3ccc(OC4CCN(C)CC4)cc3)cc2)ccc1Cl | 1110 | 1030 |  |  |  |
| COc1cccc(-c2cc(C(=O)Nc3ccc(-c4ccc(OC5CCN(C)CC5)cc4)c(Cl)c3)ccc2OC)c1 | 2210 | 3440 |  |  |  |
| COc1cccc(-c2cc(C(=O)Nc3ccc(-c4ccc(OC5CCN(C)CC5)c(Cl)c4)cc3)ccc2OC)c1 | 1840 | 1480 |  |  |  |
| COc1cccc(-c2cccc(C(=O)Nc3ccc(-c4ccc(OC5CCN(C)CC5)cc4)cc3)c2)c1 | 810 | 1020 |  |  |  |
| COc1cccc(-c2cc(C(=O)Nc3ccc(-c4ccc(OC5CCN(C)CC5)cc4[N+](=O)[O-])cc3)ccc2OC)c1 | 1180 | 1300 |  |  |  |
| CN1CCC(Oc2ccc(-c3ccc(NC(=O)c4ccc(Cl)c(Cl)c4)cc3)cc2)CC1 | 1200 | 1600 |  |  |  |
| COc1cccc(-c2cc(C(=O)Nc3ccc(-c4ccc(OC5CCN(C)CC5)cc4)cn3)ccc2OC)c1 | 1070 | 1150 |  |  |  |
| CN1CCC(Oc2ccc(-c3ccc(NC(=O)c4cc5ccccc5s4)cc3)cc2)CC1 | 1320 | 2010 |  |  |  |
| COc1cccc(-c2cc(C(=O)Nc3ccc(-c4ccc(OC5CCN(C)CC5)cc4C)cc3)ccc2OC)c1 | 1180 | 1210 |  |  |  |

| Compound | IC50 [1] [nM] | IC50 (MCF7) [nM] | inhibition [2] | inhibition [3] | inhibition [4] |
| --- | --- | --- | --- | --- | --- |
| CN1CCC(Oc2ccc(-c3ccc(NC(=O)c4cccc(Cl)c4)cc3)cc2)CC1 | 1940 | 2830 |  |  |  |
| COc1ccc(-c2cc(C(=O)Nc3ccc(-c4ccc(OC5CCN(C)CC5)cc4)cc3)ccc2OC)cc1 | 630 | 790 |  |  |  |
| CN1CCC(Oc2ccc(-c3ccc(NC(=O)c4ccc(Cl)cc4Cl)cc3)cc2)CC1 | 800 | 1370 |  |  |  |
| COc1cccc(-c2cc(C(=O)Nc3ccc(-c4ccc(OC5CCN(C)CC5)cc4)cc3NC(C)=O)ccc2OC)c1 | 3510 | 1660 |  |  |  |
| COc1cccc(-c2cc(C(=O)Nc3ccc(-c4ccc(OC5CCN(C)CC5)c(N)c4)cc3)ccc2OC)c1 | 2230 | 5950 |  |  |  |
| COc1cccc(-c2cc(C(=O)Nc3ccc(-c4ccc(OC5CCN(C)CC5)cc4)cc3Cl)ccc2OC)c1 | 4290 | 1800 |  |  |  |
| COc1cccc(-c2cc(C(=O)Nc3ccc(-c4ccc(OC5CCN(C)CC5)cc4)cc3N)ccc2OC)c1 | 3210 | 2250 |  |  |  |
| COc1cccc(-c2cc(C(=O)Nc3ccc(-c4ccc(OC5CCN(C)CC5)cc4OC)cc3)ccc2OC)c1 | 1410 | 1350 |  |  |  |
| COc1cccc(-c2cc(C(=O)Nc3ccc(-c4ccc(OC5CCN(C)CC5)cc4)c(NC(C)=O)c3)ccc2OC)c1 | 2520 | 4660 |  |  |  |
| COc1ccc(C(=O)Nc2ccc(-c3ccc(OC4CCN(C)CC4)cc3)cc2)cc1-c1cccc(NC(C)=O)c1 | 3370 | 1430 |  |  |  |
| CC(=O)Oc1ccc(C(=O)Nc2cccc(-c3ccc(OC4CCN(C)CC4)cc3)c2)cc1CC=C(C)C | 3470 | 2710 |  |  |  |
| COc1cccc(-c2cc(C(=O)Nc3ccc(-c4ccc(OC5CCN(C)CC5)cc4NC(C)=O)cc3)ccc2OC)c1 | 3390 | 1360 |  |  |  |
| COc1cccc(-c2cc(C(=O)Nc3ccc(-c4ccc(OC5CCN(C)CC5)cc4N)cc3)ccc2OC)c1 | 2130 | 1760 |  |  |  |
| COc1cccc(-c2cc(C(=O)Nc3ccc(-c4ccc(OC5CCN(C)CC5)c(C)c4)cc3)ccc2OC)c1 | 830 | 1690 |  |  |  |
| COc1cccc(C(=O)Nc2ccc(-c3ccc(OC4CCN(C)CC4)cc3)cc2)c1 | 2870 | 5310 |  |  |  |
| COc1cccc(-c2cc(C(=O)Nc3ccc(-c4ccc(OC5CCN(C)CC5)c(OC)c4)cc3)ccc2OC)c1 | 680 | 1320 |  |  |  |
| CC(=O)Oc1ccc(C(=O)Nc2cccc(-c3cccc(OC4CCN(C)CC4)c3)c2)cc1CC=C(C)C | 1760 | 1700 |  |  |  |
| CN1CCC(Oc2ccc(-c3ccc(NC(=O)c4ccc(C(C)(C)C)cc4)cc3)cc2)CC1 | 1260 | 1080 |  |  |  |
| COc1cccc(-c2cc(C(=O)Nc3ccc(-c4ccc(OC5CCN(C)CC5)cc4)cc3[N+](=O)[O-])ccc2OC)c1 | 3400 | 1150 |  |  |  |
| COc1cccc(-c2cc(C(=O)Nc3ccc(-c4ccc(OC5CCN(C)CC5)cc4)cc3OC)ccc2OC)c1 | 3920 | 1220 |  |  |  |
